Laboratory results from ChEMBL document CHEMBL2062371, “Synthesis of benzamide derivatives and their evaluation as antiprion agents” (Bioorg Med Chem, 2012).
The source made the active and inactive calls.

How the values were obtained:
SMB [1] = test: Antiprion activity in mouse SMB cells assessed as reduction in PrPSc level at 2 uM after 3 days by dot blot assay relative to control; format: cell-based; set-up: scale not given: the % may be the effect or the level left
Method in brief: (§1)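 Compound was added at a final 20.0 or 2.0 µM, then incubated 3 days (ScN2a at 37 °C, SMB at 35 °C). Lysates were dot-blotted to PVDF, treated with proteinase K (25 µg/ml, 90 min, 37 °C) and denatured with guanidinium thiocyanate. PrPres was probed with rabbit 1023 antiserum and detected by ECL. Signal is relative to untreated control (100%), from three independent experiments.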

[2] = Antiprion activity in mouse ScN2a cells assessed as reduction in PrPSc level after 3 days by dot blot assay relative to control; format: cell-based; conditions: 72 h
ScN2a [3] = test: Antiprion activity in mouse ScN2a cells assessed as reduction in PrPSc level at 2 uM after 3 days by dot blot assay relative to control; format: cell-based; set-up: scale not given: the % may be the effect or the level left; method in brief: as §1
[4] = Inhibition of mouse recombinant alexa fluor 488-labeled PrPC expressed in Escherichia coli BL21(DE3) RIL assessed as inhibition of association with PrPSc measured for 10 secs by SIFT-based confocal microscopy
Method in brief: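 SIFT assay: Alexa-488-labelled mouse rPrP and Alexa-647-labelled L42 antibody (each about 2–6 nM) were mixed with diluted human PrPSc and compound in 20 mM potassium phosphate pH 6 with 0.1% Nonidet P40. Dilution series 0.1–100 µM. Read by dual-colour confocal FIDA as 2D intensity histograms, with cut-offs set from controls. EC50 is half-maximal inhibition of rPrP binding to PrPSc.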

ScN2a [5] = test: Antiprion activity in mouse ScN2a cells assessed as reduction in PrPSc level at 20 uM after 3 days by dot blot assay relative to control; format: cell-based; set-up: scale not given: the % may be the effect or the level left; method in brief: as §1
SMB [6] = test: Antiprion activity in mouse SMB cells assessed as reduction in PrPSc level at 20 uM after 3 days by dot blot assay relative to control; format: cell-based; set-up: scale not given: the % may be the effect or the level left; method in brief: as §1
[7] = Antiprion activity in mouse SMB cells assessed as reduction in PrPSc level after 3 days by dot blot assay relative to control; format: cell-based; conditions: 72 h
ScN2a [8] = test: Antiprion activity in mouse ScN2a cells assessed as inhibition of PrPSc formation at 17 uM after 3 days by dot blot assay relative to control; format: cell-based

SMILES	Activity (SMB [1]) [%]	EC50 [2] [µM]	Activity (ScN2a [3]) [%]	EC50 ([4]; read-out: EC50) [µM]	Activity (ScN2a [5]) [%]	Activity (SMB [6]) [%]	EC50 [7] [µM]	EC50 [4]	inhibition (ScN2a [8])
CCCCNC(=O)c1cc(NC(=O)CN2CCCCC2)ccc1Oc1ccccc1	65	3.86	50	200	30	75	501		
CCCCNC(=O)c1cc(NC(=O)CN2CCCCC2)ccc1OC12CC3CC(CC(C3)C1)C2	54	1.65	27	50	12	36	5.22		
C#CCOc1ccc(NC(=O)CN2CCCCC2)cc1C(=O)NCCCC	70	9.28	76		37	66	97.2	Not Active	
CCCCNC(=O)c1cc(NC(=O)CN2CCCC2)ccc1Oc1ccc(C(F)(F)F)cc1	50	1.61	26	40	12	41	5.81		
CCCCNC(=O)c1cc(NC(=O)CN2CCCC2)ccc1Oc1ccc(OCCCC)cc1	82	2.98	52	30	19	58	53.6		
CCCCNC(=O)c1cc(NC(=O)CN2CCCCC2)ccc1Oc1ccc(C)cc1	86	2.57	36	40	26	86	> 1000		
CCCCCCCC/C=C\CCCCCCCOCC(C[N+](C)(C)CCNC(=O)C(CCCNCCCN)NCCCN)OCCCCCCC/C=C\CCCCCCCC (stereo not drawn)									Active
CCCCNC(=O)c1cc(NC(=O)CN2CCCC2)ccc1Oc1ccc(Cl)cc1	68	1.7	25	55	16	46	12.3		
CCCCNC(=O)c1cc(NC(=O)CN2CCCC2)ccc1Oc1ccc(C(C)C)cc1	73	2.08	32	18	20	48	16.3		
CCCCNC(=O)c1cc(NC(=O)CN2CCCCC2)ccc1Oc1ccc(F)cc1	61	2.93	35	70	32	81	> 1000		
CCCCNC(=O)c1cc(NC(=O)CN2CCCCC2)ccc1OC(C)C	58	6.86	78		29	72	161	Not Active	
CCCCNC(=O)c1cc(NC(=O)CN2CCCCC2)ccc1Oc1ccccc1C(F)(F)F	75	2.04	39	70	12	55	30.6		
CCCCNC(=O)c1cc(NC(=O)CN2CCCCC2)ccc1Oc1ccc(Cl)cc1	68	2.25	35	20	21	49	15		
CCCCNC(=O)c1cc(NC(=O)CN2CCCCC2)ccc1Oc1ccc(OC)cc1	83	3.56	49	150	28	82	> 1000		
CCCCNC(=O)c1cc(NC(=O)CN2CCCC2)ccc1Oc1ccc(F)cc1	57	4.7	45	200	39	92	> 1000		
CCCCNC(=O)c1cc(NC(=O)CN2CCCC2)ccc1Oc1ccccc1	92	5.52	48	200	41	82	> 1000		
CCCCNC(=O)c1cc(NC(=O)CN2CCCCC2)ccc1Oc1ccc(OCCCC)cc1	76	3.73	61	50	21	52	24.3		
CCCCNC(=O)c1cc(NC(=O)CN2CCCCC2)ccc1Oc1ccc(C(C)C)cc1	72	2.22	43	15	13	46	13.8		
CCCCNC(=O)c1cc(NC(=O)CN2CCCC2)ccc1OC1CCCCC1	67	3.14	38	200	32	38	7.81		
CCCCNC(=O)c1cc(NC(=O)CN2CCCCC2)ccc1OC1CCCCC1	76	2.39	37	80	22	65	108		
CCCCNC(=O)c1cc(NC(=O)CN2CCCCC2)ccc1Oc1ccc(C(F)(F)F)cc1	80	2.08	35	70	17	53	30		
CCCCNC(=O)c1cc(NC(=O)CN2CCCC2)ccc1Oc1ccc(C)cc1	61	1.83	32	70	13	55	18.9		
C#CCOc1ccc(NC(=O)CN2CCCC2)cc1C(=O)NCCCC	74	3.52	43		32	65	99.2	Not Active	
CCCCNC(=O)c1cc(NC(=O)CN2CCCC2)ccc1OC(C)C	59	2.76	42		24	48	10.8	Not Active	
CCCCNC(=O)c1cc(NC(=O)CN2CCCC2)ccc1OC12CC3CC(CC(C3)C1)C2	77	2	34	80	16	42	12.4		
CCCCNC(=O)c1cc(NC(=O)CN2CCCC2)ccc1Oc1ccccc1C(F)(F)F	61	1.42	16	25	15	54	16.5		
CCCCNC(=O)c1cc(NC(=O)CN2CCCC2)ccc1Oc1ccc(OC)cc1	74	2.92	36	198	31	75	866		
